Rows were chosen to be rich in hits. Some 27% of all compounds tested hit in one or more screens of this group.
CYP2C9 activ: activators of human CYP2C9; P11712; recombinant CYP2C9, luciferin-H conversion, luminescence; active compounds read high; factor 1 = untreated enzyme, 0 = blocked; activation factor at 5 µM; 96,000 compounds, 1.4% hits; AID 1024;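 active = activation factor of 2 or more for CYP2C9 at a 5 µM dose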
Cav32 inh: blocks human Cav3.2 T-type calcium channel. 100,000 compounds, 4% hits. O95180. AID 449739. B-score at 10 µM. Cav3.2-expressing cells, Fluo-4 calcium fluorescence FDSS; active compounds read low;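 active = single-dose well whose peak fluorescence ratio is a statistical outlier from its plate by either plate-standardised score or position-corrected B-score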
CYP2C19 act: activators of human cytochrome P450 2C19 | P33261 | recombinant CYP2C19, luciferin-H EGE luminescence; active compounds read high; 0 = fully inhibited enzyme, 1 = untreated enzyme | activation factor at 5 µM | 96,000 tested, under 10 active | AID 1025;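 active = activation factor of at least 2 at 5 µM in the primary screen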
Target sequence (P33261 whole entry, looked up): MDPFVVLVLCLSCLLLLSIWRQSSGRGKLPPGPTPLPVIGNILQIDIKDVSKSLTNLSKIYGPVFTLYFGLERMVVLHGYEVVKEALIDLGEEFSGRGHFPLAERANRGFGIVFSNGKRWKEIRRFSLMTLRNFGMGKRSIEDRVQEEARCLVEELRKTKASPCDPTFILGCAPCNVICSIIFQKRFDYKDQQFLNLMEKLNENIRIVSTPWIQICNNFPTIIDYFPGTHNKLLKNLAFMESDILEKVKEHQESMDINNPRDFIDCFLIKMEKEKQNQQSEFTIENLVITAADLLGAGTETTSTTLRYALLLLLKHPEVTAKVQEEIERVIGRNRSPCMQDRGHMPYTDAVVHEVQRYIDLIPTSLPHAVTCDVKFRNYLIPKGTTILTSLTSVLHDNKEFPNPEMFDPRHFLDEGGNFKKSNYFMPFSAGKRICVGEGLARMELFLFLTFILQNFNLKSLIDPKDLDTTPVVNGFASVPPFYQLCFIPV
CYP2C19 inh: inhibitors of human CYP2C19. P33261. CYP2C19 Supersomes, luciferin-H EGE luminescence, 30 min. inhibition, % at 5 µM. 96,000 compounds, 21% hits. AID 778;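 active = CYP2C19 inhibition above a set limit at 5 µM in the primary screen, cut at about 50% in these data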
CYP2C9 inh: blocks human cytochrome P450 2C9; P11712; CYP2C9 Supersomes, luciferin-H conversion, luminescence; inhibition, % at 5 µM; 96,000 compounds, 20% hits; AID 777;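 active = blocking of liver enzyme CYP2C9 beyond about 50% at 5 µM, limit read from the data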
Rev-RRE block: disrupts HIV-1 Rev binding to RRE RNA | Rev peptide-RRE RNA binding, FRET | inhibition, % at 8 µM | 97,000 compounds, 0.79% hits;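 active = inhibition above the screen-wide mean plus 3 SD, cut at about 35% in these data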
Target sequence (P05866 whole entry, looked up): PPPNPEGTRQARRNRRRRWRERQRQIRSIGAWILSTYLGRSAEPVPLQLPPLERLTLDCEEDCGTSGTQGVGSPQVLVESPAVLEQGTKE
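Test system – labelled RRE RNA duplex and labelled Rev peptide · Reagent – labelled Rev peptide · Doses – one concentration, 8 µM nominal · Incubation – 5 + 15 min at 25 °C · Signal – FRET fluorescence readout · Read-out basis – % inhibition of FRET ratio versus controls · Control set – DMSO wells as 0% and neomycin B wells as 100% inhibition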
Hits are given with their value; [ ] = dose if it differs, or a comment.

Results for COC(=O)c1sccc1NC(=O)CSc1ccccc1NS(=O)(=O)c1ccccc1Cl ?
CYP2C9 activ: inactive; Cav32 inh: -4.3; CYP2C19 act: inactive; CYP2C19 inh: inactive; CYP2C9 inh: 87; Rev-RRE block: inactive

What do the screens show for `CC(C)CCOc1ccc(C(=O)CCNC(C)C(=O)O)cc1` (stereo unspecified)?
CYP2C9 activ: inactive; CYP2C19 act: inactive; CYP2C19 inh: inactive; CYP2C9 inh: inactive

How did Cc1ccc2[nH]c(=O)c(-c3noc(-c4ccncc4)n3)cc2c1 do in these assays?
Rev-RRE block: inactive

How did Cc1ccc(O)c(C(=O)c2cc(C#N)c(=O)n(CC3CCCO3)c2)c1 (stereo unspecified) do in these assays?
CYP2C9 activ: inactive; Cav32 inh: inactive; CYP2C19 act: inactive; CYP2C19 inh: 66.0; CYP2C9 inh: inactive; Rev-RRE block: inactive

What do the screens show for `O=C(Nc1ccccc1)N(Cc1ccc2c(c1)OCO2)Cc1nc2ccccc2c(=O)[nH]1`?
CYP2C9 activ: inactive; Cav32 inh: inactive; CYP2C19 act: inactive; CYP2C19 inh: inactive; CYP2C9 inh: 60.1; Rev-RRE block: inactive

Results for CCN(Cc1nc2ccccc2c(=O)[nH]1)Cc1cc(=O)oc2cc(OC)ccc12 ?
CYP2C9 activ: inactive; Cav32 inh: inactive; CYP2C19 act: inactive; CYP2C19 inh: inactive; CYP2C9 inh: 52; Rev-RRE block: inactive

What do the screens show for `COCCCNc1nc2c(-c3cccc(C)c3)nnn2c2ccccc12`?
Cav32 inh: inactive

What do the screens show for `Cn1c(Cc2ccccc2)nnc1SCC(=O)Nc1ccc2c(c1)OCO2`?
CYP2C9 activ: inactive; Cav32 inh: inactive; CYP2C19 act: inactive; CYP2C19 inh: 86.9; CYP2C9 inh: 54.8; Rev-RRE block: inactive

What do the screens show for `Cc1cc(C)c(S(=O)(=O)c2c(C)cccc2C)c(OCC(C)C)n1`?
CYP2C9 activ: inactive; CYP2C19 act: inactive; CYP2C19 inh: 84; CYP2C9 inh: 91; Rev-RRE block: inactive

Results for Cc1cc(C(=O)COC(=O)CN(C)S(=O)(=O)c2ccc(Cl)cc2)c(C)n1Cc1cccs1 ?
CYP2C9 activ: inactive; Cav32 inh: inactive; CYP2C19 act: inactive; CYP2C19 inh: 74; CYP2C9 inh: inactive; Rev-RRE block: inactive

Results for CC1(C)CC(=O)C2=C(C1)N(Cc1cccnc1)C(=O)C2(NC(=O)c1ccc(F)cc1)C(F)(F)F (stereo unspecified) ?
CYP2C9 activ: inactive; Cav32 inh: inactive; CYP2C19 act: inactive; CYP2C19 inh: inactive; CYP2C9 inh: inactive; Rev-RRE block: inactive

What do the screens show for `NC1=NC2(CCCCC2)n2c(nc3ccccc32)N1`?
CYP2C9 activ: inactive; Cav32 inh: inactive; CYP2C19 act: inactive; CYP2C19 inh: inactive; CYP2C9 inh: inactive; Rev-RRE block: inactive

What do the screens show for `COc1cccc(/C=N/n2c(C)nc3ccccc3c2=O)c1O`?
CYP2C9 activ: inactive; Cav32 inh: inactive; CYP2C19 act: inactive; CYP2C19 inh: inactive; CYP2C9 inh: 69; Rev-RRE block: inactive

How did CCCC(=O)c1cc(-c2nc3ccccc3n2C)n(C)c1 do in these assays?
CYP2C9 activ: inactive; Cav32 inh: inactive; CYP2C19 act: inactive; CYP2C19 inh: inactive; CYP2C9 inh: inactive; Rev-RRE block: inactive

How did COc1cc(NC(=O)CS(=O)(=O)c2ccc(C)cc2)cc(OC)c1OC do in these assays?
CYP2C9 activ: inactive; Cav32 inh: inactive; CYP2C19 act: inactive; CYP2C19 inh: 73; CYP2C9 inh: inactive; Rev-RRE block: inactive

What do the screens show for `O=C(CCCSc1nc(-c2ccco2)cc(C(F)(F)F)n1)NCC1CCCO1` (stereo unspecified)?
Cav32 inh: inactive; Rev-RRE block: inactive

What do the screens show for `CCOC(=O)C1CCCN(C(=O)c2cc(Cl)ccc2Cl)C1` (stereo unspecified)?
CYP2C9 activ: inactive; Cav32 inh: inactive; CYP2C19 act: inactive; CYP2C19 inh: 97; CYP2C9 inh: 94; Rev-RRE block: inactive

Results for CO/N=C(/CS(=O)(=O)c1ccc(C)cc1)c1ccc(OC)cc1 ?
CYP2C9 activ: inactive; Cav32 inh: inactive; CYP2C19 act: inactive; CYP2C19 inh: 99; CYP2C9 inh: inactive; Rev-RRE block: inactive

Results for Cc1oc2c(cc(NS(=O)(=O)c3ccc4c5c(cccc35)C(=O)N4)c3ccccc32)c1C(=O)OC(C)C ?
CYP2C9 activ: inactive; CYP2C19 act: inactive; CYP2C19 inh: inactive; CYP2C9 inh: 89; Rev-RRE block: inactive

Results for O=C(CN(C(=O)CNC(=O)c1cccs1)c1ccc2c(c1)OCCO2)NC1CCCC1 ?
CYP2C9 activ: inactive; Cav32 inh: inactive; CYP2C19 act: inactive; CYP2C19 inh: inactive; CYP2C9 inh: 90.9; Rev-RRE block: inactive

What do the screens show for `O=C(c1cc(-c2cccc(O)c2)on1)N1CCCCC1`?
CYP2C9 activ: inactive; Cav32 inh: inactive; CYP2C19 act: inactive; CYP2C19 inh: 51; CYP2C9 inh: inactive

How did CN(C)/C=N/c1cnc(C(=O)c2ccc(Cl)cc2)n1C do in these assays?
CYP2C9 activ: inactive; Cav32 inh: inactive; CYP2C19 act: inactive; CYP2C19 inh: 60; CYP2C9 inh: inactive; Rev-RRE block: inactive

What do the screens show for `CC(Oc1ccc(F)cc1)C(=O)Nc1ccc2ccccc2c1` (stereo unspecified)?
CYP2C9 activ: inactive; Cav32 inh: inactive; CYP2C19 act: inactive; CYP2C19 inh: inactive; CYP2C9 inh: inactive; Rev-RRE block: inactive

How did N#Cc1nc(-c2cccs2)oc1NCCc1ccccc1 do in these assays?
CYP2C9 activ: inactive; Cav32 inh: inactive; CYP2C19 act: inactive; CYP2C19 inh: inactive; CYP2C9 inh: 68; Rev-RRE block: inactive

Results for COc1ccc(C(=O)N2CCN(S(=O)(=O)c3ccccc3)CC2)c(OC)c1 ?
CYP2C9 activ: inactive; Cav32 inh: inactive; CYP2C19 act: inactive; CYP2C19 inh: inactive; CYP2C9 inh: inactive; Rev-RRE block: inactive

How did COc1cccc(OC)c1OCCNCC1COc2ccccc2O1 (stereo unspecified) do in these assays?
Cav32 inh: inactive

Results for CCOc1nc2ccccc2nc1C ?
CYP2C9 activ: inactive; Cav32 inh: inactive; CYP2C19 act: inactive; CYP2C19 inh: inactive; CYP2C9 inh: inactive; Rev-RRE block: inactive

What do the screens show for `O=C1c2ccccc2C(Nc2ccc3c(c2)OCO3)N1Cc1ccco1` (stereo unspecified)?
Cav32 inh: inactive; Rev-RRE block: inactive

Results for Cc1c(C(=O)Nc2ccncc2)sc2nc(-c3ccc(F)cc3)cn12 ?
CYP2C9 activ: inactive; Cav32 inh: inactive; CYP2C19 act: inactive; CYP2C19 inh: inactive; CYP2C9 inh: 74

How did CCCCn1c(=O)[nH]c2ccccc21 do in these assays?
CYP2C9 activ: inactive; Cav32 inh: inactive; CYP2C19 act: inactive; CYP2C19 inh: inactive; CYP2C9 inh: inactive; Rev-RRE block: inactive
